Measurements from ChEMBL document CHEMBL5724801, “EUbOPEN Chemogenomics Library - Multiplex” (2024).
Where “and” joins values, the source holds several entries; their conditions need not be identical. Equal entries are not always repeated.

Tested on: U2OS
Test: Multiplex assay against U2OS
Format: toxicity, cell-based
Details: human
Summary of the method: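 Tubulin, mitochondrial-mass and membrane-permeability phenotypes are per cents of healthy-nucleus cells. Cells were gated by CellPathfinder machine learning into Hoechst high-intensity objects or normal cells, normal cells into healthy, pyknosed or fragmented nuclei, and pyknosed cells into mitotic or apoptotic. Before that, live cells stained at seeding with Hoechst33342, BioTracker Green Microtubule Cytoskeleton Dye, MitoTracker Red and Annexin V Alexa Fluor 680 were imaged on a CQ1 microscope at 37°C and 5% CO2 after compound addition.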

[1] = 12 h, 1 µM, compound concentration 1 uM
[2] = 12 h, 10 µM, compound concentration 10 uM
[3] = 24 h, 1 µM, compound concentration 1 uM
[4] = 24 h, 10 µM, compound concentration 10 uM
[5] = 48 h, 1 µM, compound concentration 1 uM
[6] = 48 h, 10 µM, compound concentration 10 uM

## O=C1COc2nccc(-c3ccccc3F)c2CN1Cc1cc(C(F)(F)F)cc(C(F)(F)F)c1
[1]
  Population Apoptotic (%): 52% and 77%
  Population Fragmented Nuclei (%): 19% and 23%
  Population Healthy Nuclei (%): 72% and 67%
  Population Hoechst High Intensity Objects (%): 4% and 2%
  Population Membrane Permeable-Phenotype (%): 6% and 15%
  Population Mitochondria Different-Phenotype (%): 2% and 9%
  Population Mitotic Cells (%): 47% and 22%
  Population Normal (%): 95% and 97%
  Population Pyknosed Nuclei (%): 8%
  Population Tubulin-Different-Phenotype (%): 4% and 11%
  Total Cell Count: 252 and 108
[2]
  Population Apoptotic (%): 70% and 100%
  Population Fragmented Nuclei (%): 36% and 16%
  Population Healthy Nuclei (%): 47% and 76%
  Population Hoechst High Intensity Objects (%): 3% and 5%
  Population Membrane Permeable-Phenotype (%): 25% and 17%
  Population Mitochondria Different-Phenotype (%): 27% and 23%
  Population Normal (%): 96% and 94%
  Population Pyknosed Nuclei (%): 16% and 7%
  Population Tubulin-Different-Phenotype (%): 25% and 13%
  Total Cell Count: 200 and 112
[3]
  Population Apoptotic (%): 86% and 83%
  Population Fragmented Nuclei (%): 17% and 18%
  Population Healthy Nuclei (%): 74% and 76%
  Population Hoechst High Intensity Objects (%): 3% and 4%
  Population Membrane Permeable-Phenotype (%): 8% and 12%
  Population Mitochondria Different-Phenotype (%): 3% and 7%
  Population Mitotic Cells (%): 13% and 16%
  Population Normal (%): 96% and 95%
  Population Pyknosed Nuclei (%): 8% and 5%
  Population Tubulin-Different-Phenotype (%): 3% and 5%
  Total Cell Count: 291 and 121
[4]
  Population Apoptotic (%): 58% and 100%
  Population Fragmented Nuclei (%): 36% and 21%
  Population Healthy Nuclei (%): 43% and 70%
  Population Hoechst High Intensity Objects (%): 5%
  Population Membrane Permeable-Phenotype (%): 21% and 13%
  Population Mitochondria Different-Phenotype (%): 22% and 19%
  Population Normal (%): 94%
  Population Pyknosed Nuclei (%): 19% and 8%
  Population Tubulin-Different-Phenotype (%): 17% and 7%
  Total Cell Count: 210 and 126
[5]
  Population Apoptotic (%): 84% and 76%
  Population Fragmented Nuclei (%): 16% and 19%
  Population Healthy Nuclei (%): 74% and 69%
  Population Hoechst High Intensity Objects (%): 3%
  Population Membrane Permeable-Phenotype (%): 5% and 8%
  Population Mitochondria Different-Phenotype (%): 3% and 5%
  Population Mitotic Cells (%): 15% and 23%
  Population Normal (%): 96%
  Population Pyknosed Nuclei (%): 9% and 10%
  Population Tubulin-Different-Phenotype (%): 3%
  Total Cell Count: 425 and 166
[6]
  Population Apoptotic (%): 61% and 85%
  Population Fragmented Nuclei (%): 35% and 25%
  Population Healthy Nuclei (%): 46% and 60%
  Population Hoechst High Intensity Objects (%): 4%
  Population Membrane Permeable-Phenotype (%): 20% and 12%
  Population Mitochondria Different-Phenotype (%): 17% and 12%
  Population Mitotic Cells (%): 38% and 14%
  Population Normal (%): 95%
  Population Pyknosed Nuclei (%): 17% and 14%
  Population Tubulin-Different-Phenotype (%): 11% and 3%
  Total Cell Count: 236 and 151

## COc1ccc(Cl)cc1[C@]1(F)C(=O)Nc2cc(C(F)(F)F)ccc21 [FLINDOKALNER]
[1]
  Population Apoptotic (%): 40.48% and 33.33%
  Population Fragmented Nuclei (%): 1.33% and 3.73%
  Population Healthy Nuclei (%): 87.53% and 81.37%
  Population Hoechst High Intensity Objects (%): 0%
  Population Membrane Permeable-Phenotype (%): 1.21% and 0.76%
  Population Mitochondria Different-Phenotype (%): 0.3% and 7.63%
  Population Mitotic Cells (%): 59.52% and 66.67%
  Population Normal (%): 100%
  Population Pyknosed Nuclei (%): 11.14% and 14.91%
  Population Tubulin-Different-Phenotype (%): 0.61% and 0.76%
  Total Cell Count: 377 and 161
[2]
  Population Apoptotic (%): 21.43% and 29.17%
  Population Fragmented Nuclei (%): 2.21% and 3.35%
  Population Healthy Nuclei (%): 86.19% and 83.24%
  Population Hoechst High Intensity Objects (%): 0%
  Population Membrane Permeable-Phenotype (%): 0.64% and 5.37%
  Population Mitochondria Different-Phenotype (%): 0% and 12.08%
  Population Mitotic Cells (%): 78.57% and 70.83%
  Population Normal (%): 100%
  Population Pyknosed Nuclei (%): 11.6% and 13.41%
  Population Tubulin-Different-Phenotype (%): 1.6% and 1.34%
  Total Cell Count: 362 and 179
[3]
  Population Apoptotic (%): 41.67% and 37.93%
  Population Fragmented Nuclei (%): 1.57% and 1.48%
  Population Healthy Nuclei (%): 88.98% and 84.24%
  Population Hoechst High Intensity Objects (%): 0%
  Population Membrane Permeable-Phenotype (%): 0.22% and 2.34%
  Population Mitochondria Different-Phenotype (%): 0.22% and 5.26%
  Population Mitotic Cells (%): 58.33% and 62.07%
  Population Normal (%): 100%
  Population Pyknosed Nuclei (%): 9.45% and 14.29%
  Population Tubulin-Different-Phenotype (%): 0.88% and 0.58%
  Total Cell Count: 508 and 203
[4]
  Population Apoptotic (%): 29.63% and 42.11%
  Population Fragmented Nuclei (%): 1.38% and 4.65%
  Population Healthy Nuclei (%): 88.02% and 77.67%
  Population Hoechst High Intensity Objects (%): 0%
  Population Membrane Permeable-Phenotype (%): 1.34% and 7.78%
  Population Mitochondria Different-Phenotype (%): 0% and 8.38%
  Population Mitotic Cells (%): 70.37% and 57.89%
  Population Normal (%): 100%
  Population Pyknosed Nuclei (%): 10.61% and 17.67%
  Population Tubulin-Different-Phenotype (%): 1.34% and 0%
  Total Cell Count: 509 and 215
[5]
  Population Apoptotic (%): 38.67% and 50%
  Population Fragmented Nuclei (%): 2.32% and 1.61%
  Population Healthy Nuclei (%): 89.42% and 82.32%
  Population Hoechst High Intensity Objects (%): 0%
  Population Membrane Permeable-Phenotype (%): 1.48% and 1.56%
  Population Mitochondria Different-Phenotype (%): 0.12% and 5.08%
  Population Mitotic Cells (%): 61.33% and 50%
  Population Normal (%): 100%
  Population Pyknosed Nuclei (%): 8.27% and 16.08%
  Population Tubulin-Different-Phenotype (%): 0.74% and 0.78%
  Total Cell Count: 907 and 311
[6]
  Population Apoptotic (%): 34.18% and 46.94%
  Population Fragmented Nuclei (%): 2.33% and 1.38%
  Population Healthy Nuclei (%): 89.31% and 85.12%
  Population Hoechst High Intensity Objects (%): 0%
  Population Membrane Permeable-Phenotype (%): 0.83% and 3.24%
  Population Mitochondria Different-Phenotype (%): 0% and 5.18%
  Population Mitotic Cells (%): 65.82% and 53.06%
  Population Normal (%): 100%
  Population Pyknosed Nuclei (%): 8.36% and 13.5%
  Population Tubulin-Different-Phenotype (%): 1.3% and 0.32%
  Total Cell Count: 945 and 363
